Consider 72 molecules from ChEMBL document CHEMBL4513216, “Probing the Open Global Health Chemical Diversity Library for Multistage-Active Starting Points for Next-Generation Antimalarials” (ACS Infect Dis, 2020).

The nature of the series: Toxicity liver stage against HepG2, at 10uM. In kind it is cell-based. Also noted: test concentration 10 uM, cell line HepG2-A16-CD81EGFP. Particulars: human, HepG2-A16-CD81EGFP cells; read-out: INHIBITION
The gist of the method: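 Uninfected HepG2-A16-CD81EGFP cells, 3 × 10^3 per well, 1536-well, plated on prespotted compound at 10 μM final, parasite-free screening media added to match infected plates; puromycin 10 μM positive, DMSO 0.5% negative; run in parallel with 48 h PbLuc assay at 37 °C, 5% CO2; viability by CellTiter-Glo luminescence, normalized to controls.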
For the molecule `COCc1nc(C(=O)NS(=O)(=O)c2ccc(Cl)cc2F)cs1`, the cytotoxicity at 10 µM was 8.13%.

For the molecule `CCSCC(C)NCc1nn(C)c2ccc(C)cc12` (configuration not stated), the cytotoxicity at 10 µM came to 1.71%.

Take `CC1(C(=O)N2CCOCC2)CNCCO1` (configuration not stated): the cytotoxicity at 10 µM came to 1.2%. Under `CC(C)NC(=O)N1CCc2onc(C(=O)Nc3cccnc3)c2C1` stands 4.32%; under `Cn1nccc1CN1CCCC(COc2ccccc2F)C1` (configuration not stated), -9.54%. Consider `NC(=O)C(CNC(=O)CCc1ccccc1)Cc1ccc(F)cc1` (configuration not stated), for which the cytotoxicity at 10 µM came out at 6.62%.

For `O=C(CN1CC(c2nc(-c3cccs3)no2)C1)NCC1CCCO1` (configuration not stated), the cytotoxicity at 10 µM was -1.47%.

For the molecule `O=C(NCc1ccco1)[C@@H]1CCO[C@@H]2CCN(c3ccncn3)C[C@H]21`, the cytotoxicity at 10 µM came out at 0.118%. In the case of `O=C(NCCc1ccccc1)N1CCCCC1C1OCCO1` (configuration not stated), the cytotoxicity at 10 µM is -45.2%.

Consider `Cc1nc(C)c(C(=O)NCCNc2ncccc2C#N)s1`, for which the cytotoxicity at 10 µM was -1.5%. `CCOCC(=O)N1CCc2c(CN(C)C)nn(C(C)C)c2C1`: the cytotoxicity at 10 µM was -2.63%.

`CCc1nnc(C(C)N2CCCN(C(=O)Oc3ccccc3)CC2)o1` (configuration not stated): the cytotoxicity at 10 µM amounted to 2.79%. For the molecule `CCCc1noc(CCC(=O)N2CCCC2Cn2cc(C)cn2)n1` (configuration not stated), the cytotoxicity at 10 µM was -1.11%. With `OC1(CNCCc2nc3c(s2)CCCC3)CNCCOC1` (configuration not stated), the cytotoxicity at 10 µM was found to be 17.4%.

Take `Cc1ccc(CCNC(=O)NCc2cccc(OC(F)F)c2)cn1`: the cytotoxicity at 10 µM is -2.66%.

With `O=C(CN1CCc2onc(-c3ccccc3F)c2C1)NC1CC1`, the cytotoxicity at 10 µM was found to be 14.6%. Then `CSCC1CCN(C(=O)Cn2ncc(N3CCCCC3)cc2=O)CC1`, with -3.95%. Turning to `Cc1cnc(C(=O)N2C[C@@H]3CN(CC4CCCC4)CCO[C@@H]3C2)cn1`, the cytotoxicity at 10 µM was -2.76%.

In the case of `Fc1cccnc1O[C@@H]1CN(Cc2ccco2)[C@@H]2CCCO[C@@H]21`, the cytotoxicity at 10 µM was determined as 5.08%.

As to `CC1=C(c2ccc(C(C)C)cc2)S(=O)(=O)N=C1N1CCc2ccccc21`, the cytotoxicity at 10 µM was -16.8%. As for `Cc1nc2c(c(C)c1CC(=O)NCc1ccccc1F)c(=O)[nH]n2C`, the cytotoxicity at 10 µM was -5.52%. As for `CC(c1cccc(-c2ccc(C(=O)O)cc2Cl)c1)N(C)C` (configuration not stated), the cytotoxicity at 10 µM is -2.25%.

Take `CC1CN(Cc2ccccn2)CCN1c1ccc2nncn2n1` (configuration not stated): the cytotoxicity at 10 µM was -1.07%. Regarding `O=C(NCc1cccs1)c1[nH]nc2c1CS(=O)(=O)CC2`, the cytotoxicity at 10 µM is 1.41%. As for `CCn1c(Cn2cncn2)nnc1C1CCN(C2CCNCC2)CC1`, the cytotoxicity at 10 µM was -0.0807%. `Cc1cnn(CC2CN(CC(=O)Nc3cccnc3)CCO2)c1` (configuration not stated): the cytotoxicity at 10 µM was 8.1%.

`CCn1nc(C)c(CNC(=O)c2nnc3ccccc3n2)c1C`: the cytotoxicity at 10 µM stood at 5.81%.

Consider `Cn1cccc1C(=O)N1CCc2c(CNS(C)(=O)=O)cncc2C1`, for which the cytotoxicity at 10 µM is 4.68%. Then `O=C(O)c1ccccc1-n1cnc(CN2CCc3ccccc3C2)c1`, with 13.6%; and `O=C(c1cc(-n2cccn2)ccn1)N1CCOc2ccncc21`, with 10.6%; and `COC(=O)C1CN(CC(=O)Nc2cc(F)ccc2F)c2ccccc21` (configuration not stated), with 8.32%.

For `COc1ccc(NC2CCCN(Cc3cnc(N(C)C)s3)C2)cc1OC` (configuration not stated), the cytotoxicity at 10 µM worked out at 3.46%.

`Cc1cnn(CC2CN(CC(=O)Nc3cc(C)on3)CCO2)c1` (configuration not stated): the cytotoxicity at 10 µM was -7.3%. Take `COc1cc(C)nc(N2CCN(C(=O)c3cc(Cl)c[nH]3)CC2)n1`: the cytotoxicity at 10 µM is 7.32%. Then `COCc1noc(Cn2c(=O)[nH]c3ccccc32)n1`, with 4.84%; and `C1CCC(CO[C@@H]2CC[C@H]3[C@H]2OCCN3CC2CCOCC2)C1`, with 11.4%.

Consider `CCN(CC)C(=O)CN1CCCC1C(=O)N(C)C` (configuration not stated), for which the cytotoxicity at 10 µM came out at 12.5%.

Consider `Cc1cc(Cn2cncc(Br)c2=O)on1`, for which the cytotoxicity at 10 µM was determined as 15.2%. Under `CC(C)(C)CCNc1nccc(-c2c[nH][nH]c2=O)n1` stands -5.25%; under `CN(CC(=O)N1CCCC1c1noc(C2CC2)n1)C1CC1` (configuration not stated), 9.62%. With `c1cc(-c2ccn(CCN3CCCC3)n2)cc(-c2nccs2)c1`, the cytotoxicity at 10 µM was -8.96%. Under `Cc1cc(-c2cc(S(=O)(=O)N3C[C@H](C4CC4)[C@@H](N)C3)c(C)s2)on1` stands 3.37%; under `CC(=O)N1CCCC1c1nccnc1Nc1ncccn1` (configuration not stated), -1.2%; under `Cn1ccc(CN2CCC(NC(=O)C3CCCCC3)CC2)cc1=O`, -13%.

Regarding `O=C(CN1C(=O)CCC1=O)N1CCOC2(CCOCC2)C1`, the cytotoxicity at 10 µM amounted to 4.1%. Regarding `CCN(CC)C(=O)CN(C)C(=O)c1cccn1CCc1ccccc1`, the cytotoxicity at 10 µM was determined as 1.98%. In the case of `Cc1csc(CN2CCn3c(COc4cccnc4)cnc3C2C)n1` (configuration not stated), the cytotoxicity at 10 µM is -98.4%. Then `Cc1cc(F)c2c(c1)CCCN2Cc1cc(=O)n(C)c(=O)n1C`, with 8.1%; and `COc1ccc(C2OC(COc3ccc(C)cc3)=NN2C(C)=O)cc1` (configuration not stated), with -6.19%; and `Cc1ccc2c(CC(=O)N3C[C@@H](O)[C@H](N(C)C)C3)coc2c1`, with 10.4%.

With `CC(C)(C)c1ncc(CNc2ccccc2SCCC(N)=O)s1`, the cytotoxicity at 10 µM is 55.4%.

As to `Cn1nc(CN2CCCC2)c2c1CN(C(=O)Nc1cccc(F)c1)CC2`, the cytotoxicity at 10 µM is 5.98%.

Regarding `CN(Cc1ccccc1)C(=O)CCNS(=O)(=O)c1cccnc1`, the cytotoxicity at 10 µM was -1.24%. Under `CC(=O)N1CCCc2cc(Nc3nccn(C)c3=O)ccc21` stands -49.4%. Then `Cc1ccc(-c2nc(CN3CCCC3Cn3cncn3)cs2)o1` (configuration not stated), with -7.88%; and `CCC(CN1CCCC1)n1cncc1-c1cnn(Cc2ccccc2)c1` (configuration not stated), with 3.92%.

For the molecule `CN(C)c1nc2c(c(N3CCCC4(CC3)CNC(=O)O4)n1)CCCC2` (configuration not stated), the cytotoxicity at 10 µM was -1.07%.

Turning to `Cc1ccc(C(=O)N(C)Cc2cc(C)on2)cn1`, the cytotoxicity at 10 µM is -3.05%. Then `O=S(=O)(C1CC1)N1CC[C@]2(C[C@@H](Oc3ccccn3)CO2)C1`, with -10.4%; and `FC1(F)CCN(Cc2cccnc2)CC12CCN(c1ccccc1)C2` (configuration not stated), with -84.5%; and `O=C(Cc1cccc(F)c1)NCCNS(=O)(=O)C1CCCC1`, with 3.61%.

Turning to `NC(=O)C1(CCCc2ccccn2)CCCN(c2ncccn2)C1` (configuration not stated), the cytotoxicity at 10 µM was -5.69%. On to `CC(Cn1cccn1)NCC(=O)NC1(C#N)CCCCC1` (configuration not stated), for which the cytotoxicity at 10 µM is -3.6%. Take `Cn1c(NC(=O)CNC(=O)C2CC2)nc2cc(Cl)ccc21`: the cytotoxicity at 10 µM turned out to be 3.66%. Take `Cc1ccc(Cl)cc1NS(=O)(=O)c1cc(C(N)=O)n(C)c1`: the cytotoxicity at 10 µM was 3.8%. Then `O=C(CC(F)(F)F)N1C[C@@H]2CC[C@H]1CN(Cc1ccccc1)C2`, with -3.63%; and `OCCOCCN1CCCC1c1cccc(Cl)c1` (configuration not stated), with -1.78%. Under `Cc1cccnc1CN(C)c1ncnc2[nH]ccc12` stands 4.77%; under `O=C(COc1coc(CN2CCOCC2)cc1=O)Nc1ccc(Cl)cc1`, -6.51%; under `CCc1nc(C2CCCN(C(=O)c3ccc(F)cc3)C2)no1` (configuration not stated), -40.5%. For `CC(Cn1ccnc1)NC(=O)C1(c2ccc(F)cc2)CCCC1` (configuration not stated), the cytotoxicity at 10 µM is -9.98%.

`Cc1ncc(-c2ccnc(SCCN(C)C)n2)c(-c2ccco2)n1`: the cytotoxicity at 10 µM was -7.25%.
